Calls of active or inactive are those of the source. The calls are words filed in the database; no cut-off is given here.
Columns and labels:
[1] = biological target: T1, Pancreatic alpha-amylase (Sus scrofa) (UniProt P00690); test: Inhibition of porcine pancreatic alpha-amylase assessed as starch digestion up to 370 uM up to 120 mins by turbidity assay
T1 sequence (whole entry): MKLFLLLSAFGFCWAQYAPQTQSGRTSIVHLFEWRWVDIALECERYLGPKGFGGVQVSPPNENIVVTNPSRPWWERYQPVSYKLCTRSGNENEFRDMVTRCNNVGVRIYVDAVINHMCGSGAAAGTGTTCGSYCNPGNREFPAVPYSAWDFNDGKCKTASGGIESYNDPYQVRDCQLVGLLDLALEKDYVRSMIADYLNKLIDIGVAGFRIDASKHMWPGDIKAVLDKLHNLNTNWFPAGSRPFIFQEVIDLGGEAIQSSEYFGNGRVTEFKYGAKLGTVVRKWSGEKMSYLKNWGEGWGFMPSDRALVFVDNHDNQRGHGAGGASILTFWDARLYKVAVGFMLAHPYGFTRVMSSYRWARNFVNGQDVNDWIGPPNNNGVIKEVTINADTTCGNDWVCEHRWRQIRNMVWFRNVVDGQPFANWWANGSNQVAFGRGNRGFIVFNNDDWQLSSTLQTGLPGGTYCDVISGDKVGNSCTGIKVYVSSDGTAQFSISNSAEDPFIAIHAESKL

Pancreatic alpha-amylase [2] = biological target: T2, Pancreatic alpha-amylase (Sus scrofa, UniProt P00690); test: Inhibition of porcine pancreatic alpha-amylase assessed as starch digestion up to 120 mins by turbidity assay
T2 sequence (P00690 whole entry): T1 sequence (whole entry)

Rattus norvegicus [3] = species on record: Rattus norvegicus; test: Inhibition of rat intestine alpha-glucosidase assessed as starch digestion by turbidity assay
Rattus norvegicus [4] = species on record: Rattus norvegicus; test: Inhibition of rat intestine alpha-glucosidase assessed as starch digestion up to 370 uM up to 120 mins by turbidity assay
Alpha-amylase = Alpha-amylase (Bacillus subtilis (strain 168), UniProt P00691); test: Inhibition of Bacillus subtilis alpha-amylase
Sequence of Alpha-amylase (P00691 whole entry): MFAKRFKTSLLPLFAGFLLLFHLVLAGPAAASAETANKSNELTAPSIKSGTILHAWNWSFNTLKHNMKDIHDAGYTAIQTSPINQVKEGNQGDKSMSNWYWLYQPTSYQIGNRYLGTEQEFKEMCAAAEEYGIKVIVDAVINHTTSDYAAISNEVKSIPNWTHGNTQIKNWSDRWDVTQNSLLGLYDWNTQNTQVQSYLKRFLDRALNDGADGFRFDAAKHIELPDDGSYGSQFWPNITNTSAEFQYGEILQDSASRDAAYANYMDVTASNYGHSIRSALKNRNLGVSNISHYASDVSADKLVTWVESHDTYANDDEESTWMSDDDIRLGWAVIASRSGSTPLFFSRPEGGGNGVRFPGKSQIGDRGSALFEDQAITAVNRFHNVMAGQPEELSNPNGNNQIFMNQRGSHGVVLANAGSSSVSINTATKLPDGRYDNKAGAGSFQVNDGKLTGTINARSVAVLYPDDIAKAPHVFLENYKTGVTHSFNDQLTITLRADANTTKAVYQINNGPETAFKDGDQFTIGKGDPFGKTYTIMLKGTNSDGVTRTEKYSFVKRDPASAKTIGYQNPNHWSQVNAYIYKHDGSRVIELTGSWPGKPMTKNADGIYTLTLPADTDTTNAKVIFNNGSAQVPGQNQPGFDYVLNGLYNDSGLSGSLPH

Pancreatic alpha-amylase [5] = biological target: T2, Pancreatic alpha-amylase; test: Non-competitive inhibition of porcine pancreatic alpha-amylase by Lineweaver-Burk plot analysis
Outline: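 Corn starch substrate 0.25–1 mg/mL, inhibitor at 11, 18 and 22 µM. Inhibitor (dissolved in methanol, diluted in 0.1 M sodium phosphate pH 6.9) preincubated with starch at 37 °C for 15 min. Enzyme then added and reaction stopped at 5 min with DNSA reagent. Boiled 5 min and absorbance read at 540 nm. Initial velocity taken from reducing sugar released. Mode assigned by Michaelis–Menten and Lineweaver–Burk analysis, with a buffer-only control.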

Aspergillus oryzae = test: Inhibition of Aspergillus oryzae alpha-amylase

Row | inhibition [1] | IC50 (Pancreatic alpha-amylase [2]) [µM] | Compound | further results
1 | inactive |  | COc1cc2c(c3c1CC[C@@H](c1ccccc1)O3)[C@H]1c3c(cc(OC(=O)c4ccccc4)c(C)c3OC)O[C@@](c3ccccc3)(O2)[C@@H]1O | 
2 |  | 12 | COc1cc2c(c3c1CC[C@@H](c1ccccc1)O3)[C@H]1c3c(cc(OC(=O)c4cc(O)c(O)c(O)c4)c(C)c3OC)O[C@@](c3ccccc3)(O2)[C@@H]1O | 
3 |  |  | C[C@@H]1O[C@@H](O[C@@H]2[C@@H](O)[C@H](O)[C@H](O[C@H]3[C@H](O)[C@@H](O)C(O)O[C@@H]3CO)O[C@H]2CO)[C@@H](O)[C@H](O)[C@H]1N[C@H]1C=C(CO)[C@@H](O)[C@H](O)[C@H]1O (some centres undefined) | inhibition (Rattus norvegicus [3]): Active
4 | inactive |  | COc1cc2c(c3c1CC[C@@H](c1ccccc1)O3)[C@H]1c3c(cc(OS(=O)(=O)O)c(C)c3OC)O[C@@](c3ccccc3)(O2)[C@@H]1O | 
5 | inactive |  | COc1cc2c(c3c1CC[C@@H](c1ccccc1)O3)[C@H]1c3c(cc(OC(C)=O)c(C)c3OC)O[C@@](c3ccccc3)(O2)[C@@H]1O | 
6 | Active |  | COc1cc2c(c3c1CC[C@@H](c1ccccc1)O3)[C@H]1c3c(cc(O)c(C)c3OC)O[C@@](c3ccccc3)(O2)[C@@H]1O (mixture of isomers) | inhibition (Rattus norvegicus [4]): inactive
7 |  | 27 | COc1cc2c(c3c1CC[C@@H](c1ccccc1)O3)[C@@H]1c3c(cc(O)c(C)c3OC)O[C@](c3ccccc3)(O2)[C@H]1O | IC50 (Alpha-amylase): 42 µM; Ki (Pancreatic alpha-amylase [5]): 11.7 µM; inhibition (Aspergillus oryzae): inactive
8 | inactive |  | COc1cc2c(c3c1CC[C@@H](c1ccccc1)O3)[C@H]1c3c(cc(OC(=O)c4cc(OC(C)=O)c(OC(C)=O)c(OC(C)=O)c4)c(C)c3OC)O[C@@](c3ccccc3)(O2)[C@@H]1O | 
9 |  | 23 | COc1cc2c(c3c1CC[C@@H](c1ccccc1)O3)[C@H]1c3c(cc(O)c(C)c3OC)O[C@@](c3ccccc3)(O2)[C@@H]1O | 
10 | inactive |  | Oc1cc(O)c2c(c1)O[C@@]1(c3ccc(O)c(O)c3)Oc3cc(O)c4c(c3[C@@H]2[C@H]1O)O[C@H](c1ccc(O)c(O)c1)[C@H](O)C4 | 

Reference: ChEMBL document CHEMBL3739330, “Phenolic group on A-ring is key for dracoflavan B as a selective noncompetitive inhibitor of α-amylase” (Bioorg Med Chem, 2015)
